Results collected from several papers.
Compare with care: the assays were run in different laboratories.
Target: Rhodopsin kinase GRK7 (GRK7, Homo sapiens, UniProt Q8WTQ7)
One construct used (Q8WTQ7 1-553): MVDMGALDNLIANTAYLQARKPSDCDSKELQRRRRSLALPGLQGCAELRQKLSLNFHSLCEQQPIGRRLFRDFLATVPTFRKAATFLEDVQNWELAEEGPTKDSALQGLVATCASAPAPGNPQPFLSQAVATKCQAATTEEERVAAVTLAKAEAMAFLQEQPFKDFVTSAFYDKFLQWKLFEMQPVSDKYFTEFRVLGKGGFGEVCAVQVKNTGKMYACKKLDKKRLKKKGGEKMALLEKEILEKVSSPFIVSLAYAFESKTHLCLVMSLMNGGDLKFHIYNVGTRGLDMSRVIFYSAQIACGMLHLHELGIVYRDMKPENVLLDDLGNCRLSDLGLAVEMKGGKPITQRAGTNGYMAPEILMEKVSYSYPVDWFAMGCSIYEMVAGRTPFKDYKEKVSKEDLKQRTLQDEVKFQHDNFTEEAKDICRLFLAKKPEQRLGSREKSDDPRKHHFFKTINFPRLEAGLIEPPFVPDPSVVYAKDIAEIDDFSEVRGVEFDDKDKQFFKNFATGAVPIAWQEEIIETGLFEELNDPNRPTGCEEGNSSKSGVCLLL

With `FC(F)(F)Oc1cccc(-c2cnc3ccc(-c4ccncc4)nn23)c1` the remaining binding was 24% (cell-free assay, competition with immobilised ligand; 5 µM).
With `COc1cc(-c2cn(C3CCc4c(F)cccc4N(CC(F)(F)F)C3=O)nn2)ccc1-n1cnc(C)c1` (stereo not shown) the remaining binding was 100% (cell-free assay, competition with immobilised ligand; 1 µM).
`COc1cnc(Nc2cccc(S(N)(=O)=O)c2)nc1N1CCN(c2ccccc2)CC1` gave a remaining binding of 58% (binding, competition with immobilised ligand; 1 µM).
With `CN(C)c1nccc(-c2cnc3ncccn23)n1` the remaining binding was 41% (binding; 1 µM).
With `Nc1ncc2c(n1)-c1c([nH]c3ccc(C#CC4CC4)cc13)CCCC2` the remaining binding was 93% (binding, competition with immobilised ligand; 1 µM).
`FC(F)(F)c1ccc2c(c1)nc(-c1cccnc1)n2C1CC1` has a remaining binding of 81% (cell-free assay, competition with immobilised ligand; 1 µM).
For `O=C(c1ccc(Nc2ncc(Cl)c(-c3cc4ccccc4s3)n2)cc1)N1CCC(N2CCCC2)CC1`, the remaining binding was 56% (binding, competition with immobilised ligand; 1 µM).
With `O=C(Nc1ccc(Oc2ccc(F)cc2)cc1)N1CCc2ncccc2[C@H]1c1ccc(F)cc1` the remaining binding was 100% (cell-free assay, competition with immobilised ligand; 1 µM).
For `C[C@@H](c1ccc(-n2cnc3c(N)ncnc32)cc1)N1CCc2nn(C)c(Cc3ccccc3)c2C1=O`, the remaining binding was 72% (binding, competition with immobilised ligand; 0.1 µM).
With `O=C(NCc1ncc(C(F)(F)F)cc1Cl)c1ccc2c(c1)C1(CCS(=O)(=O)CC1)[C@H](C1CC1)N2S(=O)(=O)c1ccc(F)cc1` the remaining binding was 80% (cell-free assay, competition with immobilised ligand; 1 µM).
`O=C(Nc1c[nH]nc1C(=O)NC1CCNCC1)c1cc(F)cc(F)c1` gave a remaining binding of 84% (binding, competition with immobilised ligand; 1 µM).
`N[C@H]1CCN(c2nccc(-c3cnn4ncccc34)n2)C1` gave a remaining binding of 100% (binding; 1 µM).
`O=C(c1ccc(Nc2nccc(-c3cc4ccccc4s3)n2)cc1)N1CCC(N2CCCC2)CC1` has a remaining binding of 79% (binding, competition with immobilised ligand; 1 µM).
The remaining binding of `c1cnn2ncc(-c3ccnc(N4CCC45COC5)n3)c2c1` is reported as 66% (binding; 1 µM).
`O=C(NCCCN1CCOCC1)c1ccc(Nc2nccc(-c3cc4ccccc4s3)n2)cc1` has a remaining binding of 100% (binding, competition with immobilised ligand; 1 µM).
`Cc1cnn2ncc(-c3ccnc(N(C)C)n3)c2c1` has a remaining binding of 84% (binding; 1 µM).
The remaining binding of `O=C(Nc1cccnn1)N1CC(C/C=C/c2cncc(Oc3ccc(C(F)(F)F)cn3)n2)C1` is reported as 85% (cell-free assay, competition with immobilised ligand; 1 µM).
`CN(c1nccc(-c2cnn3ncccc23)n1)C1CC1` has a remaining binding of 100% (binding; 1 µM).
The remaining binding of `O=S(=O)(NC1CCC(c2cc(F)ccc2F)(S(=O)(=O)c2ccc(Cl)cc2)CC1)C(F)(F)F` (stereo not shown) is reported as 100% (cell-free assay, competition with immobilised ligand; 1 µM).
With `CNC(=O)[C@@H]1CC[C@@H](n2c(-c3ccc4cnccc4c3)nc3ccc(C(=O)NCc4cccc(C(N)=O)c4)cc32)C1` the remaining binding was 100% (binding, competition with immobilised ligand; 1 µM).
`CCC(=O)N[C@@H]1CC[C@H](C(=O)N(C)c2ccc(-c3nc4ccccc4o3)cc2)C1` has a remaining binding of 93% (cell-free assay, competition with immobilised ligand; 1 µM).
`COc1ccnn2ncc(-c3ccnc(N(C)C)n3)c12` has a remaining binding of 94% (binding; 1 µM).
